Screening data deposited in PubChem by several laboratories.
In the library only some 2.6% were active in any assay of this set; here they are far more common.
Runt-CBFb FRET: blocks binding of human RUNX1 Runt domain to CBFb | Q01196+Q13951 | Cerulean-Runt/Venus-CBFb FRET ratio 530/480, 1 h | inhibition, % at 20 µM | 220,000 tested, 0.46% active;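 active means inhibition over about 50% at 20 µM in the single-dose screen, limit read from the data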;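 further: 0% = DMSO wells and 100% = excess unlabeled CBFb competitor control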
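Doses: 20 µM compound in 1% DMSO | Material: Cerulean-labeled Runt domain protein | Amount: Each fluorescent fusion protein 100 nM | Schedule: Two 1 h room-temperature incubations shielded from light | Measured by: FRET fluorescence | Evaluation: Loss of energy transfer signal | Controls: Unlabeled CBFb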
Runt-SMMHC FRET: inhibitors of human RUNX1 Runt domain binding to CBFb-SMMHC. Q01196+Q13951. Cerulean-Runt/Venus-CBFb-SMMHC FRET ratio 530/480, 1 h. inhibition, % at 20 µM. 220,000 tested, 0.74% active;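 active means mean inhibition across duplicate retests at 20 µM reaching about 50%, limit read from the data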;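 further: 0% = DMSO wells and 100% = wells with excess untagged CBFb-SMMHC; inhibitors lower the FRET ratio by blocking Runt binding to CBFb-SMMHC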
VIM-2 inhibitor: blocks Pseudomonas aeruginosa VIM-2 metallo-beta-lactamase. purified VIM-2, nitrocefin hydrolysis, epi-absorbance fluorescence. inhibition, % at 5.6 µM. 290,000 tested, 0.89% active. AID 1527;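 active means inhibition above the mean of all tested compounds plus 3 SD, cutoff set per screening run, cut at about 7.5% in these data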;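 further: red hydrolysis product quenches plate fluorescence so inhibitors raise well fluorescence; 0% = enzyme with DMSO and 100% = DMSO without enzyme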
RanGTP-Imp inh: inhibitors of RanGTP-importin-beta interaction, primary screen, biochemical, FRET, CFP-Ran, YFP-importin-beta, homogeneous; cell-free CFP-Ran/YFP-importin-beta FRET ratio; inhibition, % (concentration not given with the values); 300,000 tested, 1.1% active; AID 2216;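 active means more than half of the replicate wells show a fall in the fluorescence ratio signal beyond about 16%, limit read from the data, passing the limit was not always enough; inconclusive means exactly half of the replicate wells pass the set limit; inactive means fewer than half of replicates pass the limit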;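 further: 0% = DMSO wells and 100% = Ran loaded with GDP instead of GTP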
IMP-1 inh-1: inhibitors of Pseudomonas aeruginosa IMP-1 metallo-beta-lactamase; AID 1556; purified IMP-1, nitrocefin hydrolysis, epi-absorbance fluorescence; inhibition, % at 5.6 µM; 290,000 tested, 0.45% active;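 active means inhibition above the mean plus 3 SD of all compounds in the same screening run, cut at about 4.5% in these data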;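 further: 0% = IMP-1 with DMSO and 100% = DMSO wells lacking enzyme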
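System: purified IMP-1; amount: IMP-1 0.2 nM before substrate addition; compound: single dose, 5.6 µM; times: 25 °C, 15 min preincubation, 25 min reaction; signal: Epi-absorbance via hydrolysed-nitrocefin quenching of white-plate fluorescence, 480/530 nm, EDTA stop; benchmarks: DMSO with and without IMP-1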
IMP-1 inh-2: blocks IMP-1 metallo-beta-lactamase in VIM-2 selectivity screen; AID 1856; 1,300 tested, under 10 active; purified IMP-1, nitrocefin hydrolysis, epi-absorbance fluorescence; inhibition, % at 5.6 µM; shares compounds with VIM-2 inhibitor; call rule not given here;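 further: 0% = enzyme with vehicle and 100% = vehicle without enzyme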
VIM-2 FRET inh: inhibits VIM-2 in FRET assay to exclude epi-absorbance artifacts; inhibition, % at 5.6 µM; purified VIM-2, CCF2 FRET substrate hydrolysis; shares compounds with VIM-2 inhibitor; 1,300 tested, 23% active;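 active means inhibition above the mean of all tested compounds plus 3 SD, cut at about 19% in these data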;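 further: 0% = VIM-2 plus DMSO and 100% = no enzyme wells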
TEM-1 inh: selectivity counter-screen for VIM-2 inhibitors: E. coli TEM-1 inhibitors; Purified TEM-1, nitrocefin hydrolysis, epi-absorbance fluorescence; AID 1866; shares compounds with VIM-2 inhibitor; 1,300 tested, 3% active; inhibition, % at 5.6 µM;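 active means inhibition above that campaign's mean inhibition plus 3 SD, cut at about 0.46% in these data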;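 further: 0% = TEM-1 with DMSO and 100% = TEM-1 with 100 µM potassium clavulanate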
Target sequence (P62593 whole entry, looked up): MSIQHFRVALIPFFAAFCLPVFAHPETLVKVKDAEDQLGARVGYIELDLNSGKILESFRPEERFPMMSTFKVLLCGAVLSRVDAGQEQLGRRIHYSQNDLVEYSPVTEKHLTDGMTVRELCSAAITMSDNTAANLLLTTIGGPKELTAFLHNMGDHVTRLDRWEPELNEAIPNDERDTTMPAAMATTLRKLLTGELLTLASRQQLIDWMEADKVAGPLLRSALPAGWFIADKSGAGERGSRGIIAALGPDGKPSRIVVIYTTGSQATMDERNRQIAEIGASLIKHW
VIM-2 confirm 2: confirmation of P. aeruginosa VIM-2 metallo-beta-lactamase inhibitors; shares compounds with VIM-2 inhibitor; purified VIM-2, nitrocefin hydrolysis, epi-absorbance; inhibition, % at 5.6 µM; 1,300 tested, 96% active;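 active means inhibition of the VIM-2 beta-lactamase enzyme above about 11% from the earlier first-round screen, limit read from the data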;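 further: 0% = VIM-2 with DMSO and 100% = buffer wells without enzyme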
* marks the source's active call; other numbers are inactive results; ? = inconclusive; · = no result shown.

SMILES | Runt-CBFb FRET | Runt-SMMHC FRET | VIM-2 inhibitor | RanGTP-Imp inh | IMP-1 inh-1 | IMP-1 inh-2 | VIM-2 FRET inh | TEM-1 inh | VIM-2 confirm 2
Cn1c2ccccc2c2c(C(=O)NCCCN3CCCC3=O)cn(C3CCCCC3)c(=O)c21 | 2 | 1 | -2 | 6 | -1 | · | · | · | ·
Cn1nc(-c2ccc(N3CCN(CCO)CC3)c([N+](=O)[O-])c2)c2ccccc2c1=O | · | · | 82* | 3 | -3 | -3 | -1 | -7 | 89*
CC(=O)c1ccc(NC(=O)CN2CCN(c3ccccc3)CC2)cc1 | · | · | -2 | 1 | -1 | · | · | · | ·
CCOC(=O)N1CC=C2C(C#N)=C(N)C(C#N)(C#N)[C@H](c3ccsc3)[C@H]2C1 | -1 | -5 | -1 | 9 | -2 | · | · | · | ·
COc1cc(OC)c(Nc2cc(C)nc3nc(C)nn23)cc1Cl | 0 | 1 | 35* | 0 | -4 | -4 | 1 | -8 | 44*
COCCCn1c(C(=O)Nc2ccc3c(c2)OCO3)cc2c(=O)n3ccccc3nc21 | · | · | 0 | -1 | -3 | · | · | · | ·
CNC(C)C#Cc1ccc2c(=O)c3c(OC)cccc3oc2c1 (stereo not given) | · | · | 14* | 5 | 1 | -2 | 1 | -5 | 31*
O=C(Nc1ccccc1C(F)(F)F)N1CCN(c2ccc3nnc(-c4ccc(F)cc4)n3n2)CC1 | -1 | -1 | 12* | -5 | -2 | -3 | -2 | -8 | 6
Cc1c(OCC(=O)NC2CC(C)(C)NC(C)(C)C2)ccc2c3c(c(=O)oc12)CCC3 | · | · | 32* | 2 | -4 | -1 | 1 | -13 | 44*
Cc1coc2c(C)c3oc(=O)c(CCC(=O)NCCCn4ccnc4)c(C)c3cc12 | · | · | 31* | 3 | 4 | -2 | -6 | -12 | 36*
CC1=CC(c2ccc(Cl)cc2)n2nc(NC(=O)c3ccccc3)nc2N1 (stereo not given) | 1 | -3 | -4 | -3 | -4 | · | · | · | ·
CCC1CCCCN1C(=O)c1cc2c(=O)n3cccc(C)c3nc2s1 (stereo not given) | · | · | 15* | 3 | -1 | -3 | -2 | -6 | 21*
Cc1cc(=O)oc2c3c(cc(OCC(=O)N[C@@H](Cc4ccccc4)C(=O)O)c12)OC(C)(C)CC3 | · | · | 22* | -1 | -1 | -3 | 40* | -5 | 25*
C=C1CSc2nc(=O)c3c(C)c(C)sc3n21 | -2 | 1 | 20* | 0 | 2 | -3 | 1 | -6 | 32*
COc1ccc(C(=O)Oc2ccc[nH]c2=O)cc1 | 2 | -7 | 2 | 1 | 0 | · | · | · | ·
O=[N+]([O-])c1cc([N+](=O)[O-])c(Oc2cc(Cl)ccc2Cl)cc1NC1CCCCCCC1 | · | · | 1 | 2 | -1 | · | · | · | ·
CN1CCN(c2ccc(Nc3ccnc4cc(Cl)ccc34)cc2)CC1 | · | · | 87* | -5 | 2 | -2 | -10 | -6 | 88*
Cc1ccsc1-c1n[nH]c(=S)n1C1CCCCC1 | 2 | -1 | 31* | -3 | -4 | -3 | 57* | -6 | 42*
Cc1c(C(=O)N2CCC(C)CC2)oc2ccc3c(c12)C(O)CC1(CCCCC1)O3 (stereo not given) | · | · | -1 | 1 | -1 | · | · | · | ·
CCOC(=O)C1CCN(C(=O)C2CCCN(S(=O)(=O)c3ccc(OCC)c(Cl)c3)C2)CC1 (stereo not given) | · | · | · | -1 | · | · | · | · | ·
COc1cc(OC)c(NC(=O)CCNS(=O)(=O)c2ccc3c(c2)CC(C)N3C(C)=O)cc1Cl (stereo not given) | · | · | -2 | ? | -4 | · | · | · | ·
c1cncc(Nc2nc(-c3cccnc3)cs2)c1 | -2 | -2 | 12* | 3 | -3 | -3 | -8 | -7 | 41*
CN(C)CCCn1c(SCC(=O)Nc2nccs2)nnc1-c1ccncc1 | · | · | -1 | 5 | 1 | · | · | · | ·
Cc1cc(C)c(S(=O)(=O)NCCC2CCCN2C)c(C)c1 (stereo not given) | -1 | 2 | -3 | 0 | -2 | · | · | · | ·
